Published values from different studies.
Compare with care: the assays were run in different laboratories.

| SMILES | target or system | test | test system | setting | quantity | value |
| --- | --- | --- | --- | --- | --- | --- |
| O=c1[nH]c2cc(-c3ccc(Cl)cc3)sc2c(=O)n1O | Human betaherpesvirus 5 | viral replication, inhibitor | – | 10 µM, 7 days | inhibition | 70% |
| NNC(=O)c1ccncc1 | Mycobacterium tuberculosis | microbial growth | – | – | IC50 | 0.12 µM |
| Nc1nc(O)c2ncn(COC(CO)CO)c2n1 | Human betaherpesvirus 5 | viral replication, inhibitor | HFF | – | EC50 | 1.6 µM |
| CCCCCCC#Cc1cncc(-c2nnc(SCc3ccc([N+](=O)[O-])o3)n2C2CC2)c1 | Mycobacterium tuberculosis | microbial growth | ERDMAN | – | IC90 | 0.13 µM |
| O=C1c2ccccc2C(c2ccccc2)C(=O)N1O (stereo not drawn) | Human betaherpesvirus 5 | viral replication, inhibitor | – | 10 µM, 7 days | inhibition | 23% |
| CCOC(=O)C1=C(N)N(c2ccc(C(=O)OCC)cc2)C(O)=C(C#N)C12C(=O)Nc1ccccc12 (stereo not drawn) | HepG2 | cell growth or viability, MTT | – | 3.125 µM, 24 h | viability | 74.5% |
| Nc1ncnc2c([C@@H]3N[C@H](CO)[C@@H](O)[C@H]3O)c[nH]c12 | human respiratory syncytial virus | viral replication, inhibitor | MA104 | 28.4 µM | inhibition | 102% |
| Cc1c(C(=O)O)sc2[nH]c(=O)n(O)c(=O)c12 | Human betaherpesvirus 5 | viral replication, inhibitor | – | 10 µM, 7 days | inhibition | 11% |
| CO[C@H]1/C=C/O[C@@]2(C)Oc3c(C)c(O)c4c(O)c(c(/C=N/N5CCN(C)CC5)c(O)c4c3C2=O)NC(=O)/C(C)=C\C=C\[C@H](C)[C@H](O)[C@@H](C)[C@@H](O)[C@@H](C)[C@H](OC(C)=O)[C@@H]1C | Mycobacterium tuberculosis | microbial growth | ERDMAN | – | IC50 | 0.031 µM |
| O=c1[nH]c2sc(-c3ccc(F)cc3)cc2c(=O)n1O | Human betaherpesvirus 5 | viral replication, inhibitor | – | 10 µM, 7 days | inhibition | -12% |
| CCCCCCC#Cc1cncc(-c2nnc(SCc3ccc(Cl)cc3)n2C)c1 | Mycobacterium tuberculosis | microbial growth | – | – | IC50 | 0.85 µM |
| CN1CC[C@]23c4c5ccc(O)c4O[C@H]2[C@@H](O)C=C[C@H]3[C@H]1C5 | – | thermal pain | rat | intraperitoneal | ED50 | 7.63 mg/kg |
